In brackets after ≈: the same amount, converted by molar mass.
Legend:
[1] = Plasma concentration in high sucrose diet Sprague-Dawley rat at 10 mg/kg, po treated after 6 hrs; type: ADME, organism-based
How it was run: (§1)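 Sprague-Dawley rats on a high sucrose diet, given a single oral 10 mg/kg dose. Plasma, liver and eyelid drug concentrations were measured 6 h later, n=3. Liver/eyelid ratio was taken from the tissue concentrations.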

[2] = Apparent terminal half life in Sprague-Dawley rat at 10 mg/kg, po; type: ADME, organism-based; conditions: in vivo, read-out: betat1/2(app) (converted)
How it was run: (§2)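 Two male Sprague-Dawley rats per route, 10 mg/kg po and 1 mg/kg iv. Cmax, tmax, terminal-phase half-life and AUC0-inf were taken from plasma concentration–time curves. Bioavailability was derived from the po and iv data.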

Rattus norvegicus [3] = assay: Toxicity in Sprague-Dawley rat at 100 mg/kg, po once daily for 2 weeks; type: organism-based; conditions: in vivo, 336 h
How it was run: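 Male Sprague Dawley rats, 6 weeks old (5 per group), were dosed orally once daily for 2 weeks at 100 or 1000 mg/kg as a suspension in 0.5% methylcellulose; controls received vehicle. Readouts: clinical observations, body weight, food consumption, ophthalmoscopy in week 2, and terminal necropsy, hematology, clinical chemistry, organ weights and histopathology. Plasma levels were measured 24 h post-dose on days 1, 5 and 10.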

Mus musculus [4] = assay: Ex vivo inhibition of SCD1 in C57BL/6J mouse liver assessed as residual activity at 10 mg/kg, po treated for 24 hrs followed by incubation with [14C]stearoyl-CoA substrate for 10 mins by TLC assay relative to control; type: functional
How it was run: (§3)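 Male 6-week-old C57BL/6J mice dosed orally as a suspension in 0.5% methylcellulose. Liver or eyelid was taken 6 or 24 h later and homogenized in 100 mM Tris-HCl pH 7.4 with 0.25 M sucrose. S9 was obtained at 10,000 × g, 4 °C. S9 was incubated with [14C]stearoyl-CoA, NADH, MgCl2 and cytochrome b5 at room temperature, 10 min for liver and 30 min for eyelid. Lipids were saponified and run on AgNO3 TLC to quantify stearate and oleate. Result is % of vehicle control.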

[5] = Ratio of drug uptake in high sucrose diet Sprague-Dawley rat liver to eyelid at 10 mg/kg, po treated after 6 hrs; type: ADME, organism-based; conditions: in vivo; how it was run: as §1
Rattus norvegicus [6] = assay: Ex vivo inhibition of SCD1 in high sucrose diet Sprague-Dawley rat liver treated orally for 6 hrs followed by incubation with [14C]stearoyl-CoA substrate for 10 mins by TLC assay; type: functional, organism-based
How it was run: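 Sprague-Dawley rats on a high sucrose diet, given oral 1 or 10 mg/kg. Liver, epididymal adipose and eyelid were taken 6 h later and homogenized. S9 SCD activity was measured by [14C]stearoyl-CoA conversion to oleate and quantified by AgNO3 TLC imaging. Result is % remaining activity versus control, mean ± SD, n=3.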

[7] = Solubility of the compound in PBS at pH 7.2; type: physicochemical
[8] = Total clearance in C57BL/6J mouse at 1 mg/kg, iv; type: ADME, organism-based; conditions: in vivo
How it was run: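 Single intravenous dose of 1 mg/kg, with a parallel oral arm at 10 mg/kg, given to two male animals per species: C57BL/6J mice and Sprague Dawley rats. Total body clearance was derived from the plasma concentration–time profile of the compound.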

[9] = Oral bioavailability in C57BL/6J mouse at 10 mg/kg; type: ADME, organism-based; conditions: in vivo
How it was run: (§4)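 Two male C57BL/6J mice per route, 10 mg/kg po and 1 mg/kg iv. Plasma concentration–time profiles gave Cmax, tmax, terminal half-life and AUC0-inf. Bioavailability was derived from the po and iv data.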

[10] = AUC (0 to infinity) in Sprague-Dawley rat at 10 mg/kg, po; type: ADME, organism-based; set-up: dose 10 mg/kg, route oral, time infinity; conditions: in vivo
Cytochrome P450 2D6 = Cytochrome P450 2D6 (Homo sapiens, UniProt P10635); assay: Inhibition of CYP2D6 (unknown origin); type: ADME
Sequence of Cytochrome P450 2D6 (P10635 whole entry): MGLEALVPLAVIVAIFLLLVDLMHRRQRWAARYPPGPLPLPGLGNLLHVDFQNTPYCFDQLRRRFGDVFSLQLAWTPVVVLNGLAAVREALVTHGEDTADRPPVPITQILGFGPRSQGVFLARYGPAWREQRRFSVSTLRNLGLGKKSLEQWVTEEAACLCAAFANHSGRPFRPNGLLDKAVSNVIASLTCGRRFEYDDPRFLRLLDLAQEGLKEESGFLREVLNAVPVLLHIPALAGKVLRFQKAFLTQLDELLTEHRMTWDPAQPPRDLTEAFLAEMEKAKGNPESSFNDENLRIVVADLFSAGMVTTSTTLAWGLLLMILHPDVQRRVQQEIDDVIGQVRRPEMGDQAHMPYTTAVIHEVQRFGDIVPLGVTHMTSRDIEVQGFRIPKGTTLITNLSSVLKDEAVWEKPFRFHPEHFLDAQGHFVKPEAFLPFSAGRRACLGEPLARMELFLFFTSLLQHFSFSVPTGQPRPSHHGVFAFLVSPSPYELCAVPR

Acyl-CoA desaturase 1 = target: T1, Acyl-CoA desaturase 1 (Rattus norvegicus, UniProt P07308); assay: Inhibition of rat liver microsome SCD assessed as reduction in [3H]H2O production using stearoyl [9,10-3H]CoA as substrate in presence of NADH incubated for 30 mins by scintillation counting method; type: microsomes
T1 sequence (P07308 whole entry): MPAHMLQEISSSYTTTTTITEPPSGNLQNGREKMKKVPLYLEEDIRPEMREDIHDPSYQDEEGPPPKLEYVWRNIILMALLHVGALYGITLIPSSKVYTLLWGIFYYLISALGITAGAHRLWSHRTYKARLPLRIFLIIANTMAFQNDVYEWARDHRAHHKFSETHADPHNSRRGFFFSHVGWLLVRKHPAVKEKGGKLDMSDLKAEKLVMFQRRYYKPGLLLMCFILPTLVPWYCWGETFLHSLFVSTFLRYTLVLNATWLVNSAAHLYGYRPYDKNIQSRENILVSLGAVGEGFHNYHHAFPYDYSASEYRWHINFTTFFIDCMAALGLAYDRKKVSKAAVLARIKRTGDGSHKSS
How it was run: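 Desaturation of [9,10-3H]stearoyl-CoA measured as released [3H]H2O. Water was separated from charcoal-adsorbed substrate by filtration and counted by scintillation. Remaining activity = (compound − background)/(control − background). DMSO wells served as control and pre-stopped wells as background. IC50 was interpolated from the two points bracketing 50%.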

Cytochrome P450 2C9 = Cytochrome P450 2C9 (Homo sapiens, UniProt P11712); assay: Inhibition of CYP2C9 (unknown origin); type: ADME
Sequence of Cytochrome P450 2C9 (P11712 whole entry): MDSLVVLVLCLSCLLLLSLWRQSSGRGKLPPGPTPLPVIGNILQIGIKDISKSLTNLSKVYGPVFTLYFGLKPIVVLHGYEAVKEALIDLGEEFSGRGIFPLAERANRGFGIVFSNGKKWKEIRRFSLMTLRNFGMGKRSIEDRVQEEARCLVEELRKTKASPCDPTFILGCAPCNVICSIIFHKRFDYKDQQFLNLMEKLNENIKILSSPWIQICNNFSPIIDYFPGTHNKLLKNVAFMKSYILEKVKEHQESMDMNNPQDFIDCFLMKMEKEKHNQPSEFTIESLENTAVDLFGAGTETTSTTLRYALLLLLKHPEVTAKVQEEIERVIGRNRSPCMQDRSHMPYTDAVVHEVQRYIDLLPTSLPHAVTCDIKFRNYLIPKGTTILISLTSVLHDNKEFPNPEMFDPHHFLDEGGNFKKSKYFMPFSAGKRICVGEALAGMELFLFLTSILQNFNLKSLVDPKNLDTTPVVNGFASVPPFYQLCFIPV

[11] = Apparent terminal half life in C57BL/6J mouse at 10 mg/kg, po; type: ADME, organism-based; conditions: in vivo, read-out: betat1/2(app) (converted); how it was run: as §4
[12] = Cmax in Sprague-Dawley rat at 10 mg/kg, po; type: ADME, organism-based; set-up: dose 10 mg/kg, route oral; conditions: in vivo; how it was run: as §2
[13] = Apparent permeability of the compound in human Caco2 cells; type: ADME, cell-based; conditions: Caco-2
Mus musculus [14] = assay: Ex vivo inhibition of SCD1 in C57BL/6J mouse liver assessed as residual activity at 1 mg/kg, po treated for 6 hrs followed by incubation with [14C]stearoyl-CoA substrate for 10 mins by TLC assay relative to control; type: functional; how it was run: as §3
Cytochrome P450 2A6 = target: T2, Cytochrome P450 2A6 (Homo sapiens, UniProt P11509); assay: Inhibition of CYP2A6 (unknown origin); type: ADME
T2 sequence (P11509 whole entry): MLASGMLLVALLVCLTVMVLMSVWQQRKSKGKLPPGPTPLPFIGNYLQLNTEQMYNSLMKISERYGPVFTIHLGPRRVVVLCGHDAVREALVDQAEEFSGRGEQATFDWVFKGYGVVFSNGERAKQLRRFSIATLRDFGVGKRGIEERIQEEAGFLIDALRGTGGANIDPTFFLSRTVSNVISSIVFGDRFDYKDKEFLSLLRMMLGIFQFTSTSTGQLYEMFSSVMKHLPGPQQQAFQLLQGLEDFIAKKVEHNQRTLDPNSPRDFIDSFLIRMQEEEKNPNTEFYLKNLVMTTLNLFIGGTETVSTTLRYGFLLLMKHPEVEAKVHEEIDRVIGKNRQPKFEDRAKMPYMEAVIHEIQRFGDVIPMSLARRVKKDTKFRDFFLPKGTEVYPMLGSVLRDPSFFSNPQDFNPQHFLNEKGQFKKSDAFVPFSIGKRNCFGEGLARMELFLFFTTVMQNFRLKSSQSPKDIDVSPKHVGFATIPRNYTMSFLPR

- concentration at 6 h [1]: 552 nM
- half-life [2]: 282 min
- Ratio [5]: 6.3
- solubility [7]: 82 µM (≈ 35.2 µg/mL)
- clearance [8]: 10.2 mL/min/kg
- bioavailability [9]: 28%
- AUC(0-inf) [10]: 16.5 µM·h
- IC50 (Cytochrome P450 2D6): > 50 µM
- IC50 (Acyl-CoA desaturase 1): 6.5 nM
- IC50 (Cytochrome P450 2C9): > 50 µM
- half-life [11]: 312 min
- Cmax [12]: 8 µM
- Papp [13]: 43.6 ×10⁻⁶ cm/s
- IC50 (Cytochrome P450 2A6): > 50 µM
SMILES: CCCCc1ccccc1NCc1ccc(C(=O)Nc2nc(CC(=O)O)cs2)s1
- Activity (Rattus norvegicus [3]): Non-Toxic
- Activity (Mus musculus [4]): 11%
- inhibition (Rattus norvegicus [6]): Dose-dependent effect
- Activity (Mus musculus [14]): 13%

Source: ChEMBL document CHEMBL4265954, “Discovery of potent liver-selective stearoyl-CoA desaturase-1 (SCD1) inhibitors, thiazole-4-acetic acid derivatives, for the treatment of diabetes, hepatic steatosis, and obesity” (Eur J Med Chem, 2018)
